From paper PMC9063559 (RSC Advances, 2019) come the findings set out here.

Format in all cases: cell-based
Series [1] concerns Plasmodium falciparum (NF54 strain). Description: in vitro antiplasmodial activity, chloroquine-sensitive NF54 strain. The note with it: NF54, read-out: IC50 P. falciparum (NF54 strain). Put shortly:
(§1)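 Test compounds were run in vitro in parallel against P. falciparum NF54 and K1, T. cruzi Tulahuen C4 amastigotes, T. b. rhodesiense STIB 900 trypomastigotes, L. donovani MHOM-ET-67/L82 amastigotes and rat L6 skeletal myoblasts. Each IC50 is the mean of two independent assays, with individual values within a factor of 2. Selectivity index = L6 IC50 ÷ P. falciparum IC50 for the respective strain.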

In series [2] the test system is Trypanosoma brucei rhodesiense (STIB 900 strain, trypomastigotes). Description: in vitro activity against Trypanosoma brucei rhodesiense. The note with it: RHODESIENSE|STIB900, read-out: IC50 T. brucei rhodesiense. In short, it runs like this: as §1
The subject of series [3] is Leishmania donovani (MHOM-ET-67/L82, amastigotes). Description: in vitro activity against Leishmania donovani. The note with it: read-out: IC50 L. donovani. In short, it runs like this:
as §1

Series [4] can be described thus: cytotoxicity against mammalian host cells. The note with it: rat, rat skeletal myoblast L6 cells. In short, it runs like this: as §1

A word on the IC50: it is the concentration that gives 50% inhibition. For `C[C@@H]1CC[C@H]2[C@@H](C)C(=O)O[C@@H]3O[C@@]4(C)CC[C@@H]1[C@]32OO4` [Artemisinin], the 50% inhibitory concentration (IC50) in series [1] was 21 nM. `Nc1nc(N)nc(Nc2ccc([As]3SCC(CO)S3)cc2)n1` (stereo not shown) [Melarsoprol]: the IC50 in series [2] is 30 nM. In the case of `CCCCCCCCCCCCCCCCOP(=O)([O-])OCC[N+](C)(C)C` [Miltefosine], the half-maximal inhibitory concentration (IC50) in series [3] is 1080 nM. The compound `COc1cc([C@@H]2c3cc4c(cc3[C@H](O)[C@H]3COC(=O)[C@H]23)OCO4)cc(OC)c1OC` [Podophyllotoxin] gave a concentration for half-maximal inhibition (IC50) in series [4] of 9.6 nM.
